# Experimental data reported in ChEMBL document CHEMBL3351848, “Novel insights into structure and function of factor XIIIa-inhibitor tridegin” (J Med Chem, 2014).
# Active and inactive are the calls of the source. No cut-off for these calls is given here. Residues, ends and D or L forms follow the SMILES beside them. *: point of attachment. X1 = O=C(c1ccccc1-c1c2ccc(=O)cc-2oc2cc(O)ccc12)*
# Tests used:
# [1] = biological target: T1, Coagulation factor XIII A chain (Homo sapiens, UniProt P00488); assay: Inhibition of recombinant F13a (unknown origin) using H-Tyr-Glu(pNA)-Val-Lys-Val-Ile-Gly-NH2 as substrate by chromogenic assay
# T1 sequence (P00488 whole entry): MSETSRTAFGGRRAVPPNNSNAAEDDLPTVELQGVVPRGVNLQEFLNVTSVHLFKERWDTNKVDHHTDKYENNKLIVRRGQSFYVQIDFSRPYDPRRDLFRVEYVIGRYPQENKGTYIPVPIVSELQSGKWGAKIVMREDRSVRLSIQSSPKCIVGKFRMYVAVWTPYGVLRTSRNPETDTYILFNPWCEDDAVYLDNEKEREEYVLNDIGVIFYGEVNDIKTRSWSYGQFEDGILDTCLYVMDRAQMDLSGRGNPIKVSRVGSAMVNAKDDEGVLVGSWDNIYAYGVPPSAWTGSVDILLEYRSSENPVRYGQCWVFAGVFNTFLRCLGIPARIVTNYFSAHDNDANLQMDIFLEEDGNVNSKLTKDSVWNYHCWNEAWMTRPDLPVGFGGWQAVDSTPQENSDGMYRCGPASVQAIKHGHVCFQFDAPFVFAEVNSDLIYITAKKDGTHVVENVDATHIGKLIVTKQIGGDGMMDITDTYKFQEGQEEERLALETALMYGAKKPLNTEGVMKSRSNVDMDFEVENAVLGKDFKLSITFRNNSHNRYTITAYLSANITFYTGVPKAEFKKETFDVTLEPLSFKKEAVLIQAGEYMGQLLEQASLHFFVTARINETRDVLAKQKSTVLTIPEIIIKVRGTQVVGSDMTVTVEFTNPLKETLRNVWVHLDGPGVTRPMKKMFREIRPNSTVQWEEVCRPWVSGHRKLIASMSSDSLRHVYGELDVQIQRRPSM
# [2] = biological target: T2, Coagulation factor XIII A chain (Homo sapiens) (UniProt P00488); assay: Binding affinity to nonactivated recombinant F13A subunit (unknown origin) by microscale thermophoresis method
# T2 sequence (whole entry): T1 sequence (P00488 whole entry)
# Procedure, shortened: (§1)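 Carboxyfluorescein-labeled peptide (2 μM solution, before mixing) in 50 mM Tris-HCl pH 7.5, 0.9% w/v NaCl, with Tween-20 to 0.1% final. Mixed with an equal volume of protein (FXIIIa, FXIII-A or FXIII-B) in the same buffer, 15 concentrations spanning 3.1 μM to 0.1 nM. After 20 min incubation, the mixture was loaded into glass capillaries and thermophoresis read three times per capillary.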
# [3] = biological target: T3, Coagulation factor XIII B chain (Homo sapiens) (UniProt P05160); assay: Binding affinity to nonactivated recombinant F13B subunit (unknown origin) by microscale thermophoresis method; procedure, shortened: as §1
# T3 sequence (whole entry): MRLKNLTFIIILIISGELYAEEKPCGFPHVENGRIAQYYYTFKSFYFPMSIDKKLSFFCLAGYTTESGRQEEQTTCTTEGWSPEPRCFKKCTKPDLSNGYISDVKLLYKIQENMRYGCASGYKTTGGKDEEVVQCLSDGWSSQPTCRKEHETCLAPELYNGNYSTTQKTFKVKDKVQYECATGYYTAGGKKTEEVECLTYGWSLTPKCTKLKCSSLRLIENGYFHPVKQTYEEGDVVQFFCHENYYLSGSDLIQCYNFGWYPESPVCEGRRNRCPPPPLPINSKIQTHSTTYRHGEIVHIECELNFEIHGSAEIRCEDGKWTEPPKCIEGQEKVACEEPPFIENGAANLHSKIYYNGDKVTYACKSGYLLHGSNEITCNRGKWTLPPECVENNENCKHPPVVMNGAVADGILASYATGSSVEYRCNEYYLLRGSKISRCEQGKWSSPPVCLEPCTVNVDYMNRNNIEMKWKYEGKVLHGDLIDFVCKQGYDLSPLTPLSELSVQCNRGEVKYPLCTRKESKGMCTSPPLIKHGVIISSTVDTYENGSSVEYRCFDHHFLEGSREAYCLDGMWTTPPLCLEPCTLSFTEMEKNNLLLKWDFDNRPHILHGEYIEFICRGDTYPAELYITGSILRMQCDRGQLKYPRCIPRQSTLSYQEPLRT
# [4] = biological target: T4, Protein-glutamine gamma-glutamyltransferase (Homo sapiens) (UniProt P21980); assay: Inhibition of human TGase-2 using fluorogenic FRET substrate at 10 uM
# T4 sequence (whole entry): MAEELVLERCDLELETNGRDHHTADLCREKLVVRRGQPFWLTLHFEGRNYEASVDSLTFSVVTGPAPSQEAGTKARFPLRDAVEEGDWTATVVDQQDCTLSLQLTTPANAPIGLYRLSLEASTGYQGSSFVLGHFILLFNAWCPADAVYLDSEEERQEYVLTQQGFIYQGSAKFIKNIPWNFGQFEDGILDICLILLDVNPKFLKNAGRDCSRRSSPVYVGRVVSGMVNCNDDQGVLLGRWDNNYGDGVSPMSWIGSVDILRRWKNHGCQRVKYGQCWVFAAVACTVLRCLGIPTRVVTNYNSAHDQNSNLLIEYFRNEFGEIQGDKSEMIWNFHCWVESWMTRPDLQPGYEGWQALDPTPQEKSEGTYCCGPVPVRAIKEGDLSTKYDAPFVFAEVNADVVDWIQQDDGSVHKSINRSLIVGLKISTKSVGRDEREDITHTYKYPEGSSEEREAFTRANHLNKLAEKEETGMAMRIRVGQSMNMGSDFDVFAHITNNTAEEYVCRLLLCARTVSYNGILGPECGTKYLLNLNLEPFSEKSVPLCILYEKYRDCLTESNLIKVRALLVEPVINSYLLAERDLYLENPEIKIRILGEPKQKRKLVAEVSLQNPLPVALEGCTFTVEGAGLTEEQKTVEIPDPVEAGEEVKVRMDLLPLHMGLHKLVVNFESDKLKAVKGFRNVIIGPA
# [5] = biological target: T1, Coagulation factor XIII A chain; assay: Binding affinity to recombinant F13A (unknown origin) by microscale thermophoresis method; procedure, shortened: as §1
Structure (SMILES),IC50 [1],Activity [2],Activity [3],inhibition [4],Kd [5]
CC[C@H](C)[C@H](NC(=O)[C@H](CC(=O)O)NC(=O)[C@H](CC(=O)O)NC(=O)[C@H](CCSC)NC(=O)[C@@H]1CCCN1C(=O)[C@H](CCCCN)NC(=O)[C@@H](NC(=O)[C@H](CC(C)C)NC(=O)[C@H](CCC(=O)O)NC(=O)[C@H](CO)NC(=O)[C@H](CCCNC(=N)N)NC(=O)[C@@H]1CCCN1C(=O)[C@H](CCCNC(=N)N)NC(=O)[C@H](CS)NC(=O)[C@H](CCC(N)=O)NC(=O)[C@@H]1CCCN1C(=O)[C@@H](NC(=O)[C@H](Cc1ccccc1)NC(=O)[C@H](C)N)[C@@H](C)CC)[C@@H](C)CC)C(=O)N[C@@H](Cc1ccc(O)cc1)C(=O)N[C@@H](CCC(N)=O)C(=O)N[C@@H](CCCNC(=N)N)C(=O)N1CCC[C@H]1C(=O)N[C@H](C(=O)N[C@@H](CCC(=O)O)C(=O)N[C@@H](Cc1ccccc1)C(=O)N1CCC[C@H]1C(=O)N[C@@H](CC(N)=O)C(=O)N[C@@H](CC(C)C)C(=O)N1CCC[C@H]1C(=O)N[C@@H](CC(C)C)C(=O)N[C@@H](CCCCN)C(=O)N1CCC[C@H]1C(=O)N[C@@H](CCCNC(=N)N)C(=O)N[C@@H](CCC(=O)O)C(=O)O)C(C)C (H-AFIPQCRPRSELIKPMDDIYQRPVEFPNLPLKPRE-OH),1700 nM,inactive,inactive,,
CC[C@H](C)[C@H](NC(=O)[C@H](CC(=O)O)NC(=O)[C@H](CC(=O)O)NC(=O)[C@H](CCSC)NC(=O)[C@@H]1CCCN1C(=O)[C@H](CCCCN)NC(=O)[C@@H](NC(=O)[C@H](CC(C)C)NC(=O)[C@H](CCC(=O)O)NC(=O)[C@H](CO)NC(=O)[C@H](CCCNC(=N)N)NC(=O)[C@@H]1CCCN1C(=O)[C@@H](N)CCCNC(=N)N)[C@@H](C)CC)C(=O)N[C@@H](Cc1ccc(O)cc1)C(=O)N[C@@H](CCC(N)=O)C(=O)N[C@@H](CCCNC(=N)N)C(=O)N1CCC[C@H]1C(=O)N[C@H](C(=O)N[C@@H](CCC(=O)O)C(=O)N[C@@H](Cc1ccccc1)C(=O)N1CCC[C@H]1C(=O)N[C@@H](CC(N)=O)C(=O)N[C@@H](CC(C)C)C(=O)N1CCC[C@H]1C(=O)N[C@@H](CC(C)C)C(=O)N[C@@H](CCCCN)C(=O)N1CCC[C@H]1C(=O)N[C@@H](CCCNC(=N)N)C(=O)N[C@@H](CCC(=O)O)C(=O)O)C(C)C (H-RPRSELIKPMDDIYQRPVEFPNLPLKPRE-OH),2200 nM,inactive,inactive,< 10%,
CC[C@H](C)[C@H](NC(=O)[C@H](CC(=O)O)NC(=O)[C@H](CC(=O)O)NC(=O)[C@H](CCSC)NC(=O)[C@@H]1CCCN1C(=O)[C@H](CCCCN)NC(=O)[C@@H](NC(=O)[C@H](CC(C)C)NC(=O)[C@H](CCC(=O)O)NC(=O)[C@H](CO)NC(=O)[C@H](CCCNC(=N)N)NC(=O)[C@@H]1CCCN1C(=O)[C@H](CCCNC(=N)N)NC(=O)c1ccccc1-c1c2ccc(=O)cc-2oc2cc(O)ccc12)[C@@H](C)CC)C(=O)N[C@@H](Cc1ccc(O)cc1)C(=O)N[C@@H](CCC(N)=O)C(=O)N[C@@H](CCCNC(=N)N)C(=O)N1CCC[C@H]1C(=O)N[C@H](C(=O)N[C@@H](CCC(=O)O)C(=O)N[C@@H](Cc1ccccc1)C(=O)N1CCC[C@H]1C(=O)N[C@@H](CC(N)=O)C(=O)N[C@@H](CC(C)C)C(=O)N1CCC[C@H]1C(=O)N[C@@H](CC(C)C)C(=O)N[C@@H](CCCCN)C(=O)N1CCC[C@H]1C(=O)N[C@@H](CCCNC(=N)N)C(=O)N[C@@H](CCC(=O)O)C(=O)O)C(C)C (X1-RPRSELIKPMDDIYQRPVEFPNLPLKPRE-OH),,inactive,inactive,,800 nM

# Next, values leading:
IC50 [1],Activity [2],Activity [3],inhibition [4],Kd [5],Structure (SMILES)
1900 nM,,,,,CC[C@H](C)[C@H](NC(=O)[C@H](CC(=O)O)NC(=O)[C@H](CC(=O)O)NC(=O)[C@H](CCSC)NC(=O)[C@@H]1CCCN1C(=O)[C@H](CCCCN)NC(=O)[C@@H](NC(=O)[C@H](CC(C)C)NC(=O)[C@H](CCC(=O)O)NC(=O)[C@@H](N)CO)[C@@H](C)CC)C(=O)N[C@@H](Cc1ccc(O)cc1)C(=O)N[C@@H](CCC(N)=O)C(=O)N[C@@H](CCCNC(=N)N)C(=O)N1CCC[C@H]1C(=O)N[C@H](C(=O)N[C@@H](CCC(=O)O)C(=O)N[C@@H](Cc1ccccc1)C(=O)N1CCC[C@H]1C(=O)N[C@@H](CC(N)=O)C(=O)N[C@@H](CC(C)C)C(=O)N1CCC[C@H]1C(=O)N[C@@H](CC(C)C)C(=O)O)C(C)C (H-SELIKPMDDIYQRPVEFPNLPL-OH)
,inactive,inactive,,< 100 nM,CC[C@H](C)[C@H](NC(=O)CNC(=O)[C@H](CCC(N)=O)NC(=O)[C@H](Cc1cnc[nH]1)NC(=O)[C@H](Cc1c[nH]c2ccccc12)NC(=O)[C@H](CCC(=O)O)NC(=O)[C@H](CCCCN)NC(=O)[C@H](CS)NC(=O)[C@@H]1CCCN1C(=O)[C@H](CC(C)C)NC(=O)[C@H](CC(C)C)NC(=O)[C@H](CCCCN)NC(=O)c1ccccc1-c1c2ccc(=O)cc-2oc2cc(O)ccc12)C(=O)N1CCC[C@H]1C(=O)N[C@@H](CC(N)=O)C(=O)N1CCC[C@H]1C(=O)N[C@@H](CCCNC(=N)N)C(=O)N[C@@H](CS)C(=O)N[C@@H](Cc1c[nH]c2ccccc12)C(=O)N[C@@H](CS)C(=O)NCC(=O)N[C@@H](C)C(=O)N[C@@H](CC(=O)O)C(=O)N[C@@H](CC(C)C)C(=O)N[C@@H](CCC(=O)O)C(=O)N[C@@H](CS)C(=O)N[C@@H](C)C(=O)N[C@@H](CCC(N)=O)C(=O)N[C@@H](CC(=O)O)C(=O)N[C@@H](CCC(N)=O)C(=O)N[C@@H](Cc1ccc(O)cc1)C(=O)N[C@@H](CS)C(=O)N[C@@H](C)C(=O)N[C@@H](Cc1ccccc1)C(=O)N[C@H](C(=O)N1CCC[C@H]1C(=O)N[C@@H](CCC(N)=O)C(=O)N[C@@H](CS)C(=O)O)[C@@H](C)CC (X1-KLLPCKEWHQGIPNPRCWCGADLECAQDQYCAFIPQC-OH)
